The text below walks through data of ChEMBL document CHEMBL1124337, “Structure-activity relationships in prazosin-related compounds. Effect of replacing a piperazine ring with an alkanediamine moiety on alpha 1-adrenoreceptor blocking activity” (J Med Chem, 1989).

The target in test [1] is T1, Adrenergic receptor alpha-2 (Rattus norvegicus, UniProt P22086+P19328+P22909).
T1 sequence (P22086 whole entry): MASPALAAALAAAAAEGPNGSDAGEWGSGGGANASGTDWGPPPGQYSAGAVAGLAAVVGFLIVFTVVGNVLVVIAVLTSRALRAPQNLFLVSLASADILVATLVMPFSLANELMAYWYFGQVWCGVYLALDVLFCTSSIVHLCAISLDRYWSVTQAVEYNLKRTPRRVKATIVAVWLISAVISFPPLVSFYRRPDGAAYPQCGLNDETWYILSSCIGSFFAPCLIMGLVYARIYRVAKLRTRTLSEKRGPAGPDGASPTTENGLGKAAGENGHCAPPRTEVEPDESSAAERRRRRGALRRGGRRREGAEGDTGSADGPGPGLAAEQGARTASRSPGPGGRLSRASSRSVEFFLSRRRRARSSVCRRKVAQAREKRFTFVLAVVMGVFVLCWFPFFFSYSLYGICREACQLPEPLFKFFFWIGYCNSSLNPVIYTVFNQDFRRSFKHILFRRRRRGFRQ
T1 sequence (P19328 whole entry): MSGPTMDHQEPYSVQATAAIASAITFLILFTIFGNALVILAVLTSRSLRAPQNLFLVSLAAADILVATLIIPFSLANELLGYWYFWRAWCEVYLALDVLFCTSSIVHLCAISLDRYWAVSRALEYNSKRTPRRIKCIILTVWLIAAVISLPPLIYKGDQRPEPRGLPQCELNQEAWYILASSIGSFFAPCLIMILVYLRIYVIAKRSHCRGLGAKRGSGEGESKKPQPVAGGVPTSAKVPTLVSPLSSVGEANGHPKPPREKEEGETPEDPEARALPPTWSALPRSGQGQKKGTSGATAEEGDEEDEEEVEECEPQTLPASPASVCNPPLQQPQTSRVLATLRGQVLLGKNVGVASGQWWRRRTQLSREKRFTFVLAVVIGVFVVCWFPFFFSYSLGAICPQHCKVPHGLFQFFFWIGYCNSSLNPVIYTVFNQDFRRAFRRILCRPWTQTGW
T1 sequence (P22909 whole entry): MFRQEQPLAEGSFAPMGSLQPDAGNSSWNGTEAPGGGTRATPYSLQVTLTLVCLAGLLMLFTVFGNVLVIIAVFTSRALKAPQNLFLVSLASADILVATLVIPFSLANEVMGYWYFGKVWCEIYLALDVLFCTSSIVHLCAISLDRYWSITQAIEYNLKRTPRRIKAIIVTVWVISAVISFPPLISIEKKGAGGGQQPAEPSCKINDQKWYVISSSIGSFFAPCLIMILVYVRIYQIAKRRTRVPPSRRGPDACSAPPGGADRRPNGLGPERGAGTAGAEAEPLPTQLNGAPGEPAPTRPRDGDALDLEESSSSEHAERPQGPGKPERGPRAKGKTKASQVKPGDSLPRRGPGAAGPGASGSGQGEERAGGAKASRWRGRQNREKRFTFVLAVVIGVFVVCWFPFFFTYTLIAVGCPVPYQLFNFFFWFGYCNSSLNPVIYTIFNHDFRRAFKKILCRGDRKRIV
As to the kind of experiment: Antagonist activity for Alpha-2 adrenergic receptor against clonidine in rat vas deferences. In kind it is functional.

The target in test [2] is T2, Adrenergic receptor alpha-1 (Rattus norvegicus, UniProt P15823+P23944+P43140).
T2 sequence (P15823 whole entry): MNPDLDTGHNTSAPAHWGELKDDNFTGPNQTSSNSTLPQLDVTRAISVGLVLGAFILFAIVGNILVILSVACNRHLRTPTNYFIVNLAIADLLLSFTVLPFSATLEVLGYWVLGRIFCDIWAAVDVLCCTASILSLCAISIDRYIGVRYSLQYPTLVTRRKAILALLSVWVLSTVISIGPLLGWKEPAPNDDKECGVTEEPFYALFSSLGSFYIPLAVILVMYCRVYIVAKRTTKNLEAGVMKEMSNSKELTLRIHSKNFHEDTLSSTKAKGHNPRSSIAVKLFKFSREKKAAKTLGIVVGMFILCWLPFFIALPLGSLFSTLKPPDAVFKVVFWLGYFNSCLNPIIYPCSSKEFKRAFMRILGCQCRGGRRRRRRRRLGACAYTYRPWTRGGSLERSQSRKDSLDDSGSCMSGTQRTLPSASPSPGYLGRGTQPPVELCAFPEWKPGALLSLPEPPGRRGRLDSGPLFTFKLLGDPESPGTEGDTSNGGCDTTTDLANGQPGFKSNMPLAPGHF
T2 sequence (P23944 whole entry): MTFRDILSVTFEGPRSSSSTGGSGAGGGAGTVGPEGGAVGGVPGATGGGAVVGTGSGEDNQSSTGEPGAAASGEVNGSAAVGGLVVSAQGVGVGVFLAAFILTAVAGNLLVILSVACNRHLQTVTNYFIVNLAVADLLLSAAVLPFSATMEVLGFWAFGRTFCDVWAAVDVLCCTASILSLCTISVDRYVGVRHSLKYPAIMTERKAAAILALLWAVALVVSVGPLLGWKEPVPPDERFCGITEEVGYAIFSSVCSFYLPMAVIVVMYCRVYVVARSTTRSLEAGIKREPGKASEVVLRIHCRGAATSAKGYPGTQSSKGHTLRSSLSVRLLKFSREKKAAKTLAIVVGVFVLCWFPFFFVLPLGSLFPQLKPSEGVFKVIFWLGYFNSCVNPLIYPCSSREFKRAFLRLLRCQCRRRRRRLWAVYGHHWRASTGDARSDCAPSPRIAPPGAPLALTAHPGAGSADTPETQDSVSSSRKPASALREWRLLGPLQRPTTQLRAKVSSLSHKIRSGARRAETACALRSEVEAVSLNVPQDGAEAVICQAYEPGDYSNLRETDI
T2 sequence (P43140 whole entry): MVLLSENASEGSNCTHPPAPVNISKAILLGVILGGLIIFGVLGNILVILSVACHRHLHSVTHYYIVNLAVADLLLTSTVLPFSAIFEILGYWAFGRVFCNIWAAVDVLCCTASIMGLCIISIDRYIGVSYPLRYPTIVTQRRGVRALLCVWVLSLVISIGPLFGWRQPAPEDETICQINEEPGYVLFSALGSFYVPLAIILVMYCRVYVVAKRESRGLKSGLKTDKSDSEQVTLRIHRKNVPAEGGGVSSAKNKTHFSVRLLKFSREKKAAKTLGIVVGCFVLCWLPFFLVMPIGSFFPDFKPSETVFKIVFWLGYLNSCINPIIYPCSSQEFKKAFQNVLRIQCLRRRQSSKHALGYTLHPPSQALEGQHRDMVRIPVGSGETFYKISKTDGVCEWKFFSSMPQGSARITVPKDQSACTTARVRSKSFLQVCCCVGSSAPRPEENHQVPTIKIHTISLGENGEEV
The test can be described thus: Antagonist activity for Alpha-1 adrenergic receptor against norepinephrine in rat vas deferences. In kind it is functional.

The target in test [3] is T1, Adrenergic receptor alpha-2. As to the kind of experiment: Compound evaluated for antagonist activity to alpha-2 adrenergic receptor in a competitive assay against clonidine in rat vas deferences. Format: functional. Summed up: (§1)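 Male albino rat (175–200 g) vas deferens in 20 mL Krebs baths containing propranolol 1 μM and cocaine 10 μM, loading tension 0.5–0.8 g. Field stimulation at 0.1 Hz, 3-ms pulses, fixed 10–35 V. After ≥1 h equilibration, a cumulative clonidine curve (twitch inhibition) was run, then 30 min antagonist and a second curve. Time-matched controls were run. pA2 came from Schild plots (slope constrained to −1), three antagonist concentrations ×5, or van Rossum for two concentrations.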

Test [4] deals with T2, Adrenergic receptor alpha-1. The test can be described thus: Compound evaluated for antagonist activity to alpha-1 adrenergic receptor in a competitive assay against norepinephrine in rat vas deferences. Format: functional. Summed up: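 Epididymal portion (14 mm) of male albino rat (175–200 g) vas deferens in Krebs with propranolol 1 μM and cocaine 10 μM, tension 0.4 g, equilibrated ≥1 h. Cumulative norepinephrine contraction curves: the first was discarded and the second was the control. A third curve followed 30 min antagonist incubation. Responses were taken as % of control maximum, corrected by untreated time-controls. Dose ratios at EC50 (three concentrations ×5) gave Schild pA2 with slope constrained to −1.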

For test [5], the target named is Adrenergic receptor alpha-1 (Rattus norvegicus) (UniProt P15823+P23944+P43140). The test can be described thus: Selectivity ratio is the antilog of the difference between pA2 at alpha-1 and alpha-2 adrenergic receptors. In a few lines: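 Ratio calculated as the antilog of the difference between the pA2 values from the norepinephrine (α1, epididymal vas deferens) and clonidine (α2, field-stimulated vas deferens) Schild analyses in rat tissue.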

For test [6], the species on record is Rattus norvegicus. As to the kind of experiment: Compound was tested for its effect in reducing the mean blood pressure after 2 min in male wistar rats. Format: functional. Summed up:
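Male Wistar rats (400–490 g) under equithesin (3 mL/kg, then 0.8 mL/kg ip, with supplements every 90–120 min). Dosing was a single pulse iv injection into the jugular vein of 100 μg/kg in 30 μL, flushed with 100 μL saline, after a vehicle-only control. Carotid mean arterial pressure was followed over time as % decrease, given as mean ± SE, with paired t test.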

Test [7] concerns the target T1, Adrenergic receptor alpha-2. The test can be described thus: Compound evaluated for antagonist activity to Alpha-2 adrenergic receptor in a competitive assay against clonidine in rat vas deferences. In kind it is functional. In a few lines: as §1

By pA2 is commonly meant a measure of antagonist potency on a negative log scale. Low readings indicate lower antagonist potency, high ones higher antagonist potency. Consider `COc1cc2nc(N(C)CCCCCCNC(=O)c3ccco3)nc(N)c2cc1OC`, for which the results for the pA2 in test [1] and in test [2] were 5.98 and 8.53, respectively.

`COc1cc2nc(NCCCCCNC(=O)c3ccco3)nc(N)c2cc1OC`: the values for the pA2 in test [3] and in test [4] were 5.01 and 7.72, respectively. For the same compound, the Ratio in test [5] came out at 513.

Consider `COc1cc2nc(N(C)CCCCCN(C)C(=O)c3ccco3)nc(N)c2cc1OC`, for which the pA2 is on record as 6.68 in test [1] and 8.83 in test [2].

`COc1cc2nc(N3CCN(C(=O)c4ccco4)CC3)nc(N)c2cc1OC` [PRAZOSIN]: the Reduction in test [6] is given as 38.5%.

For the compound `COc1cc2nc(N(C)CCCCCCCN(C)C(=O)c3ccco3)nc(N)c2cc1OC`, the pA2 was determined as 6.55 in test [1] and 8.6 in test [2].

As for `COc1cc2nc(N(C)CCCN(C)C(=O)c3ccco3)nc(N)c2cc1OC`, the pA2 amounted to 6.45 in test [1] and 7.41 in test [2].

Turning to `COc1cc2nc(NCCCCCCN(C)C(=O)c3ccco3)nc(N)c2cc1OC`, the pA2 in test [1] was 5.76; in test [2] it was 8.17.

Consider `COc1cc2nc(N(C)CCNC(=O)c3ccco3)nc(N)c2cc1OC`, for which the pA2 was found to be 5.2 in test [7] and 8.03 in test [2].

In the case of `COc1cc2nc(NCCCCCCCCNC(=O)c3ccco3)nc(N)c2cc1OC`, the results for the pA2 in test [1] and in test [2] were 4.78 and 7.22, respectively.

`COc1cc2nc(N(C)CCCCCCCCN(C)C(=O)c3ccco3)nc(N)c2cc1OC`: the values for the pA2 in test [1] and in test [2] were 6.31 and 8.1, respectively.

Regarding `COc1cc2nc(NCCCCCCCNC(=O)c3ccco3)nc(N)c2cc1OC`, the pA2 was found to be 5.04 in test [1] and 7.54 in test [2].

Consider `COc1cc2nc(NCCCNC(=O)c3ccco3)nc(N)c2cc1OC`, for which the pA2 in test [3] worked out at 5.99; in test [4], 8.01. The Ratio in test [5] came to 105.

With `COc1cc2nc(N(C)CCCCCCN(C)C(=O)c3ccco3)nc(N)c2cc1OC`, the pA2 is recorded as 6.84 in test [1] and 8.93 in test [2]. In test [6], this compound registered a Reduction of 57.5%.

Take `COc1cc2nc(N(C)CCCCN(C)C(=O)c3ccco3)nc(N)c2cc1OC`: the pA2 in test [1] stood at 6.5; in test [2] it was 8.15.

Turning to `COc1cc2nc(NCCCCCCNC(=O)c3ccco3)nc(N)c2cc1OC`, the results for the pA2 in test [3] and in test [4] were 4.51 and 7.88, respectively. Moreover, in test [5], the Ratio turned out to be 2340.

Consider `COc1cc2nc(NCCNC(=O)c3ccco3)nc(N)c2cc1OC`, for which the values for the pA2 in test [1] and in test [2] were 5.37 and 8.28, respectively.

Consider `COc1cc2nc(N(C)CCN(C)C(=O)c3ccco3)nc(N)c2cc1OC`, for which the values for the pA2 in test [1] and in test [2] were 5.52 and 6.7, respectively.

On to `COc1cc2nc(NCCCCNC(=O)c3ccco3)nc(N)c2cc1OC`, for which the pA2 in test [3] was determined as 6.03; in test [4] it was 8.25. Also, in test [5], the Ratio is 170.
